# SR-BI HDL uptake: inhibitors of mouse SR-BI mediated HDL lipid uptake | 320,000 tested, 0.96% active | Q61009 | ldlA[mSR-BI] CHO cells, DiI-HDL uptake fluorescence, 3 h | inhibition, % at 12.5 µM | AID 488896;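 active = mean replicate inhibition of at least 70% and a set share of replicates each scoring 70 or more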;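 also: 0% = median of neutral control wells and 100% = median of positive control wells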
# UBC13 polyUb: human UBC13 polyubiquitination inhibition. P61088. UBC13 polyubiquitin chain formation, TR-FRET. inhibition, % at 20 µM. 330,000 tested, 0.47% active. AID 485273; in the data active = inhibition above about 45%, passing the limit was not always enough
# SR-BI DiI-HDL act: activators of SR-BI mediated HDL lipid uptake | CHO ldlA[mSR-BI] cells, DiI-HDL uptake fluorescence, 3 h; 100 = double the neutral-control signal | activation, % at 12.5 µM | 320,000 tested, 0.096% active | AID 504775;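 active = mean replicate activation of at least 60% and every replicate at or above 60%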;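 also: 0% = median plate neutral-control signal and 100% = twice that signal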
#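 System: CHO ldlA[mSR-BI] cells / Medium: HEPES-buffered (25 mM, pH 7.4) F12 plus 0.5% BSA / Probe or stimulus: labelled HDL, 10 µg/mL / Doses: single compound concentration, delivered by pin transfer / Schedule: 3 h, 37 °C / Measured by: DiI fluorescence, bottom read / Measure: cell-associated DiI fluorescence as measure of HDL uptake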
# Neddylation inh: blocks human cullin neddylation; inhibition, % at 25 µM; P61081+Q13564; 360,000 tested, 0.58% active; TR-FRET cullin neddylation, biochemical; AID 651699; in the data active = inhibition above about 36%
# Target sequence (P61081 whole entry, looked up): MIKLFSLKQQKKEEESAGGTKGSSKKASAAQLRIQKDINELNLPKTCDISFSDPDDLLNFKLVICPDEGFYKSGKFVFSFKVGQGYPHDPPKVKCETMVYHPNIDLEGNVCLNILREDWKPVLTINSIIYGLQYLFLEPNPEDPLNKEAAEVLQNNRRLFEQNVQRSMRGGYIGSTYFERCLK
# Target sequence (Q13564 whole entry, looked up): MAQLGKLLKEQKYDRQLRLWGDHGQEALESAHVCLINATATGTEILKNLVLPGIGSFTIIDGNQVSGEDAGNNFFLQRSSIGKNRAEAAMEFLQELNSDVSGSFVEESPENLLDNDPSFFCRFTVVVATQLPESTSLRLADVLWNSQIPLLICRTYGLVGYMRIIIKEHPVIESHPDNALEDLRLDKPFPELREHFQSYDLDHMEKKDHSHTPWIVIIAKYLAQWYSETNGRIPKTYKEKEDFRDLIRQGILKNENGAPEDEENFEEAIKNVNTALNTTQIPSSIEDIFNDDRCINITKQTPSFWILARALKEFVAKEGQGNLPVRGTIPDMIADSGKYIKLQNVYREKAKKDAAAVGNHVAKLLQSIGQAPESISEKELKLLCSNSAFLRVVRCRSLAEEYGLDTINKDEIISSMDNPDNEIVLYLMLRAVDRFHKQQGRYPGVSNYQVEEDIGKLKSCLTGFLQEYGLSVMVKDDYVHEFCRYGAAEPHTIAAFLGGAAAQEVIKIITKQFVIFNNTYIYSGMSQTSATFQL
# Starred values were filed as active, the others as inactive; ? = inconclusive; · = not tested or not shown. In the library only some 1.9% were active in any assay of this set; here they are far more common.
SMILES,SR-BI HDL uptake,UBC13 polyUb,SR-BI DiI-HDL act,Neddylation inh
Cc1c(OCc2ccc([N+](=O)[O-])cc2)ccc2c3c(c(=O)oc12)CCC3,1.5,-10.1,-1.5,1.2
O=C(NCCc1ccccn1)c1ccc(OC(F)F)cc1,2.1,5.9,-2.1,-2.2
O=C(COc1ccc2ccc(=O)oc2c1)Nc1ccc(CCO)cc1,10.0,0.4,-10.0,10.3
CC1(C(=O)Nc2ccc(Cl)c(Cl)c2)CCN1Cc1cc2ccccc2o1 (stereo not given),·,·,·,2.5
Cc1ccc(S(=O)(=O)Nc2cccc3c2O[C@H](CN(C)Cc2ccc(-c4ccccc4)cc2)[C@@H](C)CN([C@H](C)CO)C3=O)cc1,8.6,-8.2,-8.6,2.2
CSC12CCCN(CCC(C(C)(C)C)C1)C2=O (stereo not given),·,·,·,0.2
Cc1ccc(NC(=O)c2ccc(Nc3c([N+](=O)[O-])cc([N+](=O)[O-])cc3[N+](=O)[O-])cc2)cc1,102.1*,-37.3,-102.1,-30.8
CC(C)c1ccc(/C=N/NC(=O)c2ccc(-n3cnnn3)cc2)cc1,84.3*,-2.5,-84.3,18.2
Cc1ccc(C(=O)Nc2ccc(Br)c(C(F)(F)F)c2)cc1,72.1*,3.2,-72.1,14.6
O=C(CN1C(=O)NC2(CCCC2)C1=O)OCCOc1ccc(Cl)cc1Cl,20.4,-4.6,-20.4,2.0
COc1ccc(Cc2nc3ccc(C(=O)N4CCCCC4CO)cc3o2)cc1OC (stereo not given),·,·,·,-2.6
CCN(CC)CCCNC(=O)CSc1nc(-c2ccc(F)cc2)cc(C(F)(F)F)n1,85.7*,-6.2,-85.7,-2.7
CC(C)(C)NC(=S)NNC(=O)c1ccncc1,-185.1,-1.3,185.1*,2.2
COc1ccc(OC)c(/C=C/C(=O)OCC(=O)NCc2ccco2)c1,-8.1,-1.0,8.1,41.1*
COC(=O)c1ccc2nc(C3CCCCC3)c(Cc3ccccc3)n2c1,·,·,·,17.6
Cc1c(/C=C(\CC(=O)O)c2nc3ccccc3s2)cc(C#N)n1C,10.4,-12.6,-10.4,42.8*
CCOc1ccc(C(=O)Nc2cccc(-c3cc4ccccc4oc3=O)c2)cc1[N+](=O)[O-],79.6*,-6.7,-79.6,6.5
CC(C(=O)NCC1CCCO1)N(C(=O)c1snc(C(N)=O)c1N)c1cccc(F)c1 (stereo not given),16.1,24.5,-16.1,52.3*
NC(=S)n1[nH]c(-c2ccc([N+](=O)[O-])cc2)c(N=Nc2cccc([N+](=O)[O-])c2)c1=O,87.2*,·,-87.2,-38.2
Cc1cc(NCCCCCCCNc2cc(C)nc3cc([N+](=O)[O-])ccc23)c2ccc([N+](=O)[O-])cc2n1,12.8,·,-12.8,45.5*
COc1ccc(-c2cc(C(=O)N3CCCCC3)c3ccccc3n2)cc1OC,16.0,-0.1,-16.0,54.2*
CNC(=S)N/N=C/c1ccc(-c2ccc(C(=O)O)cc2)o1,-19.5,-0.3,19.5,47.8*
COc1cccc(C(C)(O)c2nc(-c3ccc(S(C)(=O)=O)cc3)cs2)c1 (stereo not given),·,·,·,-21.2
CCOc1cc(S(=O)(=O)NCc2ccco2)c(OCC)cc1-n1cnnn1,-13.8,12.5,13.8,43.0*
NC(=O)c1ccc(NC(=O)CSc2nc3ccccc3c(=O)n2CCCN2CCOCC2)cc1,-20.1,2.5,20.1,9.3
SMILES,SR-BI HDL uptake,UBC13 polyUb,SR-BI DiI-HDL act,Neddylation inh
N#Cc1nc(-c2cccc3ccccc23)oc1NCCN1CCOCC1,24.3,15.5,-24.3,·
N#C/C(=N\Nc1ccccc1F)c1nc(-c2ccccc2)cs1,71.3*,-5.7,-71.3,21.1
CCN(CC)S(=O)(=O)c1cccc(C(=O)Nc2cc(C)cc(C)c2)c1,76.7*,-1.5,-76.7,8.1
NS(=O)(=O)c1ccc(NC(=O)c2cccc3cc4ccccc4nc23)cc1,9.8,·,-9.8,13.9
CC(C)Sc1nc2c(c(=O)n1C)SC(C)C2 (stereo not given),-182.8,5.4,182.8*,-11.8
CCNc1ccc(C(=O)OCC)cc1NC(=O)c1cccc(N(C)C)c1,85.6*,-6.2,-85.5,14.8
Cc1ccc(C)c(NC(=O)c2cc(C)nc3ccccc23)c1,78.6*,-6.5,-78.6,-2.9
COc1ccc(NC(=O)C(=O)Nc2cccc3cccnc23)cc1OC,7.0,7.0,-7.0,29.4
CCn1cc(C(=O)Nc2ncccc2O)c(=O)c2cc(F)c(N3CCN(C(=O)c4ccco4)CC3)cc21,18.3,10.3,-18.3,30.6
O=C1CC(SC(=Nc2ccccc2)Nc2ccccc2)C(=O)N1c1ccc(Cl)cc1 (stereo not given),70.8*,0.6,-70.8,2.8
O=C(Nc1ccccc1)c1cc(C2CCCCN2C(=O)c2ccccc2)on1 (stereo not given),·,·,·,4.4
CCC1([N+](=O)[O-])COC(c2ccc(OC)cc2)OC1 (stereo not given),22.4,·,-22.4,-4.9
COc1ccc(C(c2nnnn2C2CCCCC2)N2CCN(C/C=C/c3ccccc3)CC2)cc1 (stereo not given),·,·,·,2.4
CCOc1cc(NC(=S)Nc2cccc(OC)c2)c(OCC)cc1NC(=O)c1ccc(C)cc1,63.8,-17.2,-63.8,16.2
CCN(CC)C(=O)COc1ccc(-c2nnc(Nc3ccc(OC)c(C(=O)NC)c3)c3ccccc23)cc1,86.7*,-10.4,-86.7,11.7
COc1ccc(/C=N/Nc2nc(-c3cccc(S(=O)(=O)N4CCCC4)c3)cs2)c(OC)c1,83.5*,-17.3,-83.5,30.3
COc1cc(NC(=O)c2cc([N+](=O)[O-])ccc2N2CCOCC2)ccc1NC(=O)c1ccco1,80.3*,-14.2,-80.3,-23.3
COc1ccc(-c2cc(C(=O)N3CC(C)CC(C)C3)c3ccccc3n2)cc1OC (stereo not given),33.3,16.3,-33.3,57.4*
COc1cccc(-c2nc(-c3ccc(NC(=O)Cc4ccccc4OC)cc3)no2)c1,78.3*,·,-78.3,-5.2
O=C(COc1cc(F)ccc1[N+](=O)[O-])Nc1cc(S(=O)(=O)N2CCCC2)ccc1Cl,75.0*,-8.5,-75.0,-0.7
O=C(Nc1nc2c(s1)CCCC2)c1cc(-c2ccncc2)nc2ccccc12,76.0*,-24.4,-76.0,5.6
CCOC(=O)C1=C(C)NC(=O)C(C#N)C1c1ccco1 (stereo not given),-60.9,-2.3,60.9*,-2.0
CCOc1cc(/C=C/c2ccc3cccc([N+](=O)[O-])c3n2)ccc1O,80.8*,-5.7,-80.8,-21.6
CCOc1cc(CNCCO)cc(Br)c1OCc1cccs1,-38.2,-1.5,38.2,-3.1
COc1ccc(C)cc1NC(=O)C(=O)c1cn(CC(=O)N2CCCC2)c2ccccc12,?,-1.8,-76.9,0.1
SMILES,SR-BI HDL uptake,UBC13 polyUb,SR-BI DiI-HDL act,Neddylation inh
Cc1[nH]c2ccccc2c1N=Nc1ccc(F)cc1,83.1*,-1.6,-83.1,-19.1
COc1ccc(OC)c(NC(=O)C(=O)c2cn(CC(=O)N3CCCC3)c3ccccc23)c1,80.5*,-3.4,-80.5,-43.4
CC(C)N=C(N)N=C(N)Nc1ccc(Cl)cc1,-6.6,8.3,6.6,-7.8
Cc1ccc(C(=O)NCCCN2CCOCC2)cc1S(=O)(=O)N1CCOCC1,6.3,2.0,-6.3,-17.2
CCC(=O)Nc1cc(-c2cc3ccccc3oc2=O)ccc1OC,-1.3,-6.3,1.2,26.2
COc1ccc(C(C(=O)NC2CCCC2)N(CCO)C(=O)Cn2nnc(-c3ccc(C)o3)n2)cc1OC (stereo not given),-4.2,2.3,4.2,1.1

# Screening results deposited in PubChem by several laboratories.
